Key:
[1] = biological target: Serine/threonine-protein kinase ULK2 (Homo sapiens) (UniProt Q8IYT8); assay: Inhibition of human ULK2 assessed as residual activity at 1 uM relative to control
[2] = biological target: Mitogen-activated protein kinase 1 (Homo sapiens) (UniProt P28482); assay: Inhibition of human MAPK1 assessed as residual activity at 1 uM relative to control
[3] = biological target: Ribosomal protein S6 kinase alpha-1 (Homo sapiens) (UniProt Q15418); assay: Inhibition of human Rsk1 assessed as residual activity at 1 uM relative to control
[4] = biological target: Vascular endothelial growth factor receptor 3 (Homo sapiens) (UniProt P35916); assay: Inhibition of human Flt4 assessed as residual activity at 1 uM relative to control
Chain of Vascular endothelial growth factor receptor 3 (Homo sapiens) (P35916 whole entry): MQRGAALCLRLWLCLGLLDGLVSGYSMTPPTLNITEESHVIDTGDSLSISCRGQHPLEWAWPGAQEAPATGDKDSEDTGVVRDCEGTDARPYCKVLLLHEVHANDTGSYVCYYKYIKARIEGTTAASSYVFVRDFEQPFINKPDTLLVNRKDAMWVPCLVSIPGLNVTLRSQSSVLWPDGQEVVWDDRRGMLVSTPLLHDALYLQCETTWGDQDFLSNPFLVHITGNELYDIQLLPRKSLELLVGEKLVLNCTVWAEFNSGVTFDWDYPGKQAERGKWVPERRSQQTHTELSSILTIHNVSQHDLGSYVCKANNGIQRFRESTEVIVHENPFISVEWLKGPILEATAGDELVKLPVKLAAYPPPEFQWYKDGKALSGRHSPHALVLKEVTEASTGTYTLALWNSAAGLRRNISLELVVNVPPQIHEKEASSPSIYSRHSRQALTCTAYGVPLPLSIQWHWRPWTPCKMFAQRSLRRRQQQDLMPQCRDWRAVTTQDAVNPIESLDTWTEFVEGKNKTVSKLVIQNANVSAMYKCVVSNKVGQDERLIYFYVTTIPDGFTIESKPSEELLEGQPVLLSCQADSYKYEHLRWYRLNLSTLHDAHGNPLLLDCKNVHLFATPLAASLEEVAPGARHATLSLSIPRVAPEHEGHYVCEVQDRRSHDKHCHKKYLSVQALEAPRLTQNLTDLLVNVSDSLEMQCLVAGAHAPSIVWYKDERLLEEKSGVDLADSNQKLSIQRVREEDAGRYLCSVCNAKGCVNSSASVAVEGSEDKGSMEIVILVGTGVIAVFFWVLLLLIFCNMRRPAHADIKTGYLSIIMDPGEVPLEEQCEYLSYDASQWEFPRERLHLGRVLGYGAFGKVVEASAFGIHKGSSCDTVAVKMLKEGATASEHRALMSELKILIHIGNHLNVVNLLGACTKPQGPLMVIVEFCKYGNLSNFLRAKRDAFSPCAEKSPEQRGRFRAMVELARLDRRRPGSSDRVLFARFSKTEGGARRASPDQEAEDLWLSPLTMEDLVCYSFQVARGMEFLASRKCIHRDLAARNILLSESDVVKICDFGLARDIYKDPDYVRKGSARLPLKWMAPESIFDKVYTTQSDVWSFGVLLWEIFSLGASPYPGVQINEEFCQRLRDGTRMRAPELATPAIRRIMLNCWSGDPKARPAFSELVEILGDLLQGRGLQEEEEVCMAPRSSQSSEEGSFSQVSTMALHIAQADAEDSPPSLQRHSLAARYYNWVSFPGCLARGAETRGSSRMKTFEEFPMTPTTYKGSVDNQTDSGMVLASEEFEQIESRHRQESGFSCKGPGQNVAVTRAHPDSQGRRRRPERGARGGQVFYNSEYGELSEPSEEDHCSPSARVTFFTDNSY

[5] = biological target: Death-associated protein kinase 2 (Homo sapiens) (UniProt Q9UIK4); assay: Inhibition of human DAPK2 assessed as residual activity at 1 uM relative to control
[6] = biological target: Serine/threonine-protein kinase Sgk2 (Homo sapiens) (UniProt Q9HBY8); assay: Inhibition of human SGK2 assessed as residual activity at 1 uM relative to control
[7] = biological target: Homeodomain-interacting protein kinase 1 (Homo sapiens) (UniProt Q86Z02); assay: Inhibition of human HIPK1 assessed as residual activity at 1 uM relative to control
[8] = biological target: Platelet-derived growth factor receptor alpha (Homo sapiens) (UniProt P16234); assay: Inhibition of PDGFR-alpha (unknown origin) assessed as residual activity at 1 uM relative to control
[9] = biological target: LIM domain kinase 1 (Homo sapiens) (UniProt P53667); assay: Inhibition of human LIMK1 assessed as residual activity at 1 uM relative to control
[10] = biological target: Tyrosine-protein kinase ABL2 (Homo sapiens) (UniProt P42684); assay: Inhibition of human Arg assessed as residual activity at 1 uM relative to control
[11] = biological target: RAC-beta serine/threonine-protein kinase (Homo sapiens) (UniProt P31751); assay: Inhibition of human PKBbeta assessed as residual activity at 1 uM relative to control
[12] = biological target: MAP kinase-interacting serine/threonine-protein kinase 2 (Homo sapiens) (UniProt Q9HBH9); assay: Inhibition of human Mnk2 assessed as residual activity at 1 uM relative to control
[13] = biological target: Mast/stem cell growth factor receptor Kit (Homo sapiens) (UniProt P10721); assay: Inhibition of KIT (unknown origin) assessed as residual activity at 1 uM relative to control
[14] = tested on: MCF7; assay: Cell cycle arrest in human MCF7 cells assessed as accumulation at G1 phase at 0.5 uM after 24 hrs using propidium iodide staining by FACS analysis (reference value: 57.74%); type: functional
[15] = biological target: Cyclin-dependent kinase 5/CDK5 activator 1 (Homo sapiens) (UniProt Q00535+Q15078); assay: Inhibition of CDK5/p35NCK (unknown origin) assessed as residual activity at 1 uM relative to control; type: protein-complex assay
[16] = species on record: Homo sapiens; assay: Inhibition of S6K (unknown origin) assessed as residual activity at 1 uM relative to control
[17] = biological target: Platelet-derived growth factor receptor beta (Homo sapiens) (UniProt P09619); assay: Inhibition of human PDGFRbeta assessed as residual activity at 1 uM relative to control
Chain of Platelet-derived growth factor receptor beta (Homo sapiens) (P09619 whole entry): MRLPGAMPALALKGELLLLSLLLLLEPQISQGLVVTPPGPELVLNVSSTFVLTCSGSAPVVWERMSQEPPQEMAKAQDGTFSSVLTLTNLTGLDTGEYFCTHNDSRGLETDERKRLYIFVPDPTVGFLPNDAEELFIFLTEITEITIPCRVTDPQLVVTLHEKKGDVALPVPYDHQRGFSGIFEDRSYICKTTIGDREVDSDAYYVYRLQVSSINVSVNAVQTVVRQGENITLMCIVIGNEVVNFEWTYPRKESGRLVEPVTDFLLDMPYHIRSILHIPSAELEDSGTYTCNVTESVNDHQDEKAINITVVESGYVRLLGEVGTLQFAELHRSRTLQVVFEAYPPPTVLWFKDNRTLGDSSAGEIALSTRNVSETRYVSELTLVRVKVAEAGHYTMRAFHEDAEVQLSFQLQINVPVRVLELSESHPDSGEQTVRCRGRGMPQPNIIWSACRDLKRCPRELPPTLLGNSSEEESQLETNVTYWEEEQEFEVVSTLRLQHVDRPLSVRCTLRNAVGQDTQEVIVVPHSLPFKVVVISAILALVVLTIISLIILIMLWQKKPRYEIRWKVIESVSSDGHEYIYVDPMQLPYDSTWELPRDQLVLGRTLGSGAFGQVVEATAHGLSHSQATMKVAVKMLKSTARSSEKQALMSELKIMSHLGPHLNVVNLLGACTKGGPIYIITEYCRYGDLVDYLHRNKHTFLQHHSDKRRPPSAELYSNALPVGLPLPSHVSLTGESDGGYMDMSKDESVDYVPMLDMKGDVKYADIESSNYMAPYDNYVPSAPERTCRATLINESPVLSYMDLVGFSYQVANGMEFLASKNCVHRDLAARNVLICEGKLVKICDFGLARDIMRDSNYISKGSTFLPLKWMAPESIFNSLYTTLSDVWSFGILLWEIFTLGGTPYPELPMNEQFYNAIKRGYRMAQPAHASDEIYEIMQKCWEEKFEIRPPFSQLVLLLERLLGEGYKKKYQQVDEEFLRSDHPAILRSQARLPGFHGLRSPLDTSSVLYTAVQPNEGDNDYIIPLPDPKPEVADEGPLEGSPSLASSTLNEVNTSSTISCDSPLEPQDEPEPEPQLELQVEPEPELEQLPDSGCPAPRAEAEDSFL

[18] = tested on: NCI-H226; assay: Antiproliferative activity against human NCI-H226 cells after 3 days by sulforhodamine B assay; type: functional; details: NCI-H226, 72 h
Summary of the method: (§1)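 Tested in the NCI 60 cell line panel. GI50 is the concentration giving 50% inhibition of cell growth, and values are the mean of two series of tests.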

[19] = biological target: Vascular endothelial growth factor receptor 2 (Homo sapiens) (UniProt P35968); assay: Inhibition of VEGF-R2 (unknown origin) assessed as residual activity at 1 uM relative to control
Chain of Vascular endothelial growth factor receptor 2 (Homo sapiens) (P35968 whole entry): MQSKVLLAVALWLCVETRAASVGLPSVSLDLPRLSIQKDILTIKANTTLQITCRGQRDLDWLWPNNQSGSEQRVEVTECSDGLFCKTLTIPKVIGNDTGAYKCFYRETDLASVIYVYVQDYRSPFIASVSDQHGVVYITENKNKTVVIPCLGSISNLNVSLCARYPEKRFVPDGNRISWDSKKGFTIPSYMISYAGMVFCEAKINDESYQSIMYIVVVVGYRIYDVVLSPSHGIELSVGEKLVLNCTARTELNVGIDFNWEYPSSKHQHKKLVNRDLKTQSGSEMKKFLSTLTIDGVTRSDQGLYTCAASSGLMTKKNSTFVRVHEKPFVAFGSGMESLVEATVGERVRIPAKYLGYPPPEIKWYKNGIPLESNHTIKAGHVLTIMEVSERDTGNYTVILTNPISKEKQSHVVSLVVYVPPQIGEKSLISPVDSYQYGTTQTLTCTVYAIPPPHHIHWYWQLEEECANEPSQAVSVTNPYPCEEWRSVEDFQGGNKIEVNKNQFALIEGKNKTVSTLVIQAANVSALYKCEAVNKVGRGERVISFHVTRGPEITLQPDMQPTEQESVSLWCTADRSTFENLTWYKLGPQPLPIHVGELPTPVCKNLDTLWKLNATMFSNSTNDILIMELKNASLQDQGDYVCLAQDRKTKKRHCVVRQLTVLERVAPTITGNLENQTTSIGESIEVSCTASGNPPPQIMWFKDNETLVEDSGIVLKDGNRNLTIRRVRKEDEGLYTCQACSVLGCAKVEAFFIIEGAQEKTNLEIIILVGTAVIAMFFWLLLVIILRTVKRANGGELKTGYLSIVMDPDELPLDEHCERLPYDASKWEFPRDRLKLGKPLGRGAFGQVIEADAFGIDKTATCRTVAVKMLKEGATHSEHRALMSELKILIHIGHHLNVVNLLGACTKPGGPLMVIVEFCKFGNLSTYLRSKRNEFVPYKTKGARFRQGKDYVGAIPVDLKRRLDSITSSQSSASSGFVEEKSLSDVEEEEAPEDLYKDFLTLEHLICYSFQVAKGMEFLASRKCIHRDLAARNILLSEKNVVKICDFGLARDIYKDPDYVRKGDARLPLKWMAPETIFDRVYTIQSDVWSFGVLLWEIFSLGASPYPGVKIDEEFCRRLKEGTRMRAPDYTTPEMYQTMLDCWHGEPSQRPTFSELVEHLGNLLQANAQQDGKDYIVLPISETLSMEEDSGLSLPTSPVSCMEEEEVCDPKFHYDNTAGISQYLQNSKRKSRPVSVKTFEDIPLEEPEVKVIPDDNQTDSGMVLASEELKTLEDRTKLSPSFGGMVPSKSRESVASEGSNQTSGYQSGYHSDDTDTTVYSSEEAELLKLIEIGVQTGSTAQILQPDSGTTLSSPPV

[20] = biological target: Proto-oncogene tyrosine-protein kinase Src (Homo sapiens) (UniProt P12931); assay: Inhibition of human cSRC assessed as residual activity at 1 uM relative to control
[21] = biological target: Protein kinase C beta type (Homo sapiens) (UniProt P05771); assay: Inhibition of human PKCbeta1 assessed as residual activity at 1 uM relative to control
[22] = tested on: MCF7; assay: Antiproliferative activity against human MCF7 cells after 3 days by SRB assay; type: functional, cell-based; details: MCF7, 72 h
Summary of the method: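 Cells grown at 37 °C, 5% CO2, with 10% heat-inactivated FBS: LXFL529L in RPMI 1640, MCF7 and HT29 in DMEM. Seeded, allowed 24 h growth, then exposed to the drug at various concentrations for 3 days in serum medium. Fixed with TCA for 1 h at 4 °C, stained with 0.4% SRB, eluted in 10 mM Tris pH 10.5, read at 570 nm as % T/C. IC50 taken from dose–response curves of at least three independent experiments.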

[23] = biological target: Serine/threonine-protein kinase Chk2 (Homo sapiens) (UniProt O96017); assay: Inhibition of CHK2 (unknown origin) assessed as residual activity at 1 uM relative to control
[24] = biological target: Casein kinase II subunit alpha' (Homo sapiens) (UniProt P19784); assay: Inhibition of human CK2a2 assessed as residual activity at 1 uM relative to control
[25] = tested on: COLO 205; assay: Antiproliferative activity against human COLO205 cells after 3 days by sulforhodamine B assay; type: functional; details: COLO 205, 72 h; summary of the method: as §1
[26] = Antiproliferative activity against human SF539 cells after 3 days by sulforhodamine B assay; type: functional; details: SF-539, 72 h; summary of the method: as §1
[27] = biological target: Ephrin type-B receptor 1 (Homo sapiens) (UniProt P54762); assay: Inhibition of human EphB1 assessed as residual activity at 1 uM relative to control
[28] = biological target: Serine/threonine-protein kinase ULK3 (Homo sapiens) (UniProt Q6PHR2); assay: Inhibition of human ULK3 assessed as residual activity at 1 uM relative to control
Chain of Serine/threonine-protein kinase ULK3 (Homo sapiens) (Q6PHR2 whole entry, the tested form may be a part): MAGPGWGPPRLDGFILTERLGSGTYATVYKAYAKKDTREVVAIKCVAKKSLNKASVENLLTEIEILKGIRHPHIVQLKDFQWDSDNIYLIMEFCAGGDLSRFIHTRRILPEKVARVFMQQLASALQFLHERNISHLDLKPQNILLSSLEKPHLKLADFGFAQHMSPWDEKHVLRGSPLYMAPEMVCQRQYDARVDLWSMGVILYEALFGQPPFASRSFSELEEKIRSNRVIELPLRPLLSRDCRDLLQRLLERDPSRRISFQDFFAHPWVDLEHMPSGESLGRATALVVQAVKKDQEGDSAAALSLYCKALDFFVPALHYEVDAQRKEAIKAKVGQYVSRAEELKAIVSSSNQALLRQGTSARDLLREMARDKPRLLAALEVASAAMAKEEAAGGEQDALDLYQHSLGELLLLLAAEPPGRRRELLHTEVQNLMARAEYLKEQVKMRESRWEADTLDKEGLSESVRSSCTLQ

[29] = biological target: Discoidin domain-containing receptor 2 (Homo sapiens) (UniProt Q16832); assay: Inhibition of human DDR2 assessed as residual activity at 1 uM relative to control
[30] = biological target: Vascular endothelial growth factor receptor 3 (Homo sapiens) (UniProt P35916); assay: Inhibition of VEGF-R3 (unknown origin) assessed as residual activity at 10 uM relative to control
[31] = biological target: Serine/threonine-protein kinase 3 (Homo sapiens) (UniProt Q13188); assay: Inhibition of human MST2 assessed as residual activity at 1 uM relative to control
[32] = biological target: cGMP-dependent protein kinase 1 (Homo sapiens) (UniProt Q13976); assay: Inhibition of human PKG1alpha assessed as residual activity at 1 uM relative to control
Chain of cGMP-dependent protein kinase 1 (Homo sapiens) (Q13976 whole entry): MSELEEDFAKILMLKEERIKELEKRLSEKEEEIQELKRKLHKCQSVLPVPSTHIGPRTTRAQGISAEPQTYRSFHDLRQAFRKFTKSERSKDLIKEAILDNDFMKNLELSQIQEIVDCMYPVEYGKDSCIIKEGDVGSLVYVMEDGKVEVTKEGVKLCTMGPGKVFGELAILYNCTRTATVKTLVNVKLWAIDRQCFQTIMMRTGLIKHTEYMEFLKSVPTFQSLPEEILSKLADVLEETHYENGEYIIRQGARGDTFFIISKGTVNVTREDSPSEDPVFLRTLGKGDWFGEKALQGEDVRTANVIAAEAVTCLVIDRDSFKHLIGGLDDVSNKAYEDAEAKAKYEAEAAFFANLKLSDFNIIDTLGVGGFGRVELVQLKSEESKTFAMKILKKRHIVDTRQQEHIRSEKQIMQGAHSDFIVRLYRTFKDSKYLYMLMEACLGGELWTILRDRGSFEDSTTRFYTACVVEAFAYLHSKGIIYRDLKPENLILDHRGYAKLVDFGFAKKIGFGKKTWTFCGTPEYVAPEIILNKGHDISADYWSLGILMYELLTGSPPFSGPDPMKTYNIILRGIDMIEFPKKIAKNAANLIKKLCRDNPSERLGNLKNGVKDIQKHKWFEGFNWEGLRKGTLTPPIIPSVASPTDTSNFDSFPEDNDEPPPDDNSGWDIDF

[33] = biological target: Ephrin type-A receptor 3 (Homo sapiens) (UniProt P29320); assay: Inhibition of human EphA3 assessed as residual activity at 1 uM relative to control

O=C1Nc2ncccc2/C1=C1/Nc2ncccc2C1=O
Activity [1]: 65% | Activity [2]: 96% | Activity [3]: 114% | Activity [4]: 68% | Activity [5]: 114% | Activity [6]: 127% | Activity [7]: 80% | Activity [8]: 94% | Activity [9]: 80% | Activity [10]: 98% | Activity [11]: 87% | Activity [12]: 99% | Activity [13]: 108% | Activity [14]: 59.53% | Activity [15]: 106% | Activity [16]: 109% | Activity [17]: 160% | GI50 [18]: 1420 nM | Activity [19]: 93% | Activity [20]: 63% | Activity [21]: 105% | IC50 [22]: 500 nM | Activity [23]: 89% | Activity [24]: 28% | GI50 [25]: 372 nM | GI50 [26]: 1900 nM | Activity [27]: 114% | Activity [28]: 100% | Activity [29]: 119% | Activity [30]: 73% | Activity [31]: 105% | Activity [32]: 121% | Activity [33]: 83%

Reference: ChEMBL document CHEMBL3098105, “7,7'-Diazaindirubin--a small molecule inhibitor of casein kinase 2 in vitro and in cells” (Bioorg Med Chem, 2014)
